How the values were obtained:
[1] = biological target: Estrogen receptor beta (Homo sapiens, UniProt Q92731); assay: Displacement of fluorescein-labeled ES2 from human recombinant ERbeta receptor after 2 hrs by fluorescence polarization assay
Procedure, shortened: (§1)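 Fluorescence polarization competition. Compound in methanol or DMSO mixed with ES2 screening buffer (100 mM potassium phosphate, 100 μg/mL BGG, 0.02% NaN₃). Preformed complex added to final 9 nM ES2 with 30 nM ER-α or 20 nM ER-β. Polarization expressed as % of vehicle control; EC50 from one-site competition fit.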

[2] = biological target: T1, Cytochrome P450 1A2 (Homo sapiens, UniProt P05177); assay: Inhibition of human recombinant CYP1A2 assessed as metabolism of 3-cyano-7-ethoxycoumarin after 30 mins by fluorescence assay; assay type: ADME
T1 sequence (P05177 whole entry): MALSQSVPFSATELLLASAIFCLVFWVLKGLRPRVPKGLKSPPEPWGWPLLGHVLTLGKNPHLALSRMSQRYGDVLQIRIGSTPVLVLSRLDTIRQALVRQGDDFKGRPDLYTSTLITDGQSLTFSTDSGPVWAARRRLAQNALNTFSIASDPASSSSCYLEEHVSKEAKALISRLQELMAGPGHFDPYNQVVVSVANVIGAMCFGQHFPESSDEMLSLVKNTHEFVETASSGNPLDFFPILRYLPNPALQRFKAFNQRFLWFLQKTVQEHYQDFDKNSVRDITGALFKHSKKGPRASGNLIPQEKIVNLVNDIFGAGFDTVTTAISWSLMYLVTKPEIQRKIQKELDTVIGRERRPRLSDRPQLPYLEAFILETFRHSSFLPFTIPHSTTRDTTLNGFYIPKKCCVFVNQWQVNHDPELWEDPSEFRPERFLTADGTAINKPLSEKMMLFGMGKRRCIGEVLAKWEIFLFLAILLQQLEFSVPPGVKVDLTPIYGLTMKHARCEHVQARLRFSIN

[3] = biological target: Cytochrome P450 3A5 (Homo sapiens, UniProt P20815); assay: Inhibition of human recombinant CYP3A5 assessed as metabolism of 7-benzyloxy-4-trifluoromethylcoumarin to HFC after 30 mins by fluorescence assay; assay type: ADME
[4] = biological target: Cytochrome P450 3A4 (Homo sapiens, UniProt P08684); assay: Inhibition of human recombinant CYP3A4 assessed as metabolism of 7-benzyloxy-4-trifluoromethylcoumarin to HFC after 30 mins by fluorescence assay; assay type: ADME
[5] = biological target: Cytochrome P450 2D6 (Homo sapiens, UniProt P10635); assay: Inhibition of human recombinant CYP2D6 after 30 mins by fluorescence assay; assay type: ADME
[6] = biological target: T2, Cytochrome P450 2A6 (Homo sapiens, UniProt P11509); assay: Inhibition of human recombinant CYP2A6 assessed as metabolism of coumarin to 7-hydroxycoumarin after 30 mins by fluorescence assay; assay type: ADME
T2 sequence (P11509 whole entry): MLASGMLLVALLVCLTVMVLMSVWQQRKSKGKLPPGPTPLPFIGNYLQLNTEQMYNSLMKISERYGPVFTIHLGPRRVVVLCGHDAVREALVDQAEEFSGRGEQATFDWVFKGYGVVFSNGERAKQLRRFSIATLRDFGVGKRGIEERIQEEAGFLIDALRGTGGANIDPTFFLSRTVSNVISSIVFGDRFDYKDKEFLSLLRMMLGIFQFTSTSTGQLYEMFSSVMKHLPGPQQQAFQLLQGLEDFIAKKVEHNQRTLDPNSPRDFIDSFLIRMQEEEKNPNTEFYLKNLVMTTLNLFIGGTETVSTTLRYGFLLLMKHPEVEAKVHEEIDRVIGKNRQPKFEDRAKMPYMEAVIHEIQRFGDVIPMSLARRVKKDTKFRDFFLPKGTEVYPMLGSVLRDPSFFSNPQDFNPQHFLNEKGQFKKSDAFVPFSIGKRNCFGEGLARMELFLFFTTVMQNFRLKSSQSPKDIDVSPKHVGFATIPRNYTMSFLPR

[7] = biological target: T3, Estrogen receptor (Homo sapiens) (UniProt P03372); assay: Antiestrogenic effect at estrogen receptor in human MCF7 cells assessed as inhibition of E2-induced progesterone receptor mRNA expression at 1000 nM after 24 hrs by real time quantitative PCR; assay type: cell-based; parameters: scale not given: the % may be the effect or the level left
T3 sequence (whole entry): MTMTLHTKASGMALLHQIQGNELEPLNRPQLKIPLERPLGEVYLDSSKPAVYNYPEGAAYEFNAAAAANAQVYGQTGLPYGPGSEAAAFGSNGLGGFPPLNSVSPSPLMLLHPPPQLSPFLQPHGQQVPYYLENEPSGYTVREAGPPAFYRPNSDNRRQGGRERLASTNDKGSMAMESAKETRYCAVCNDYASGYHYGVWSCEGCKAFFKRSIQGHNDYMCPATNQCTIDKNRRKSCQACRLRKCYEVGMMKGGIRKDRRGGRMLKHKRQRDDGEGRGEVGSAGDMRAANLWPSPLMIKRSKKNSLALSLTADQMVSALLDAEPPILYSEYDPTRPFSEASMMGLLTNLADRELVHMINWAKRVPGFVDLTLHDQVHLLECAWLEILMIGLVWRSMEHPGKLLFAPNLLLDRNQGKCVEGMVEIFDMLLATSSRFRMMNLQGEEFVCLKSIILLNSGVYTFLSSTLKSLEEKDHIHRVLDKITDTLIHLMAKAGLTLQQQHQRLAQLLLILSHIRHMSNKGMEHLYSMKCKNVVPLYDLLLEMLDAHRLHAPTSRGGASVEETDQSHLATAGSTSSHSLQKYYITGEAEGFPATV
Procedure, shortened: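 MCF-7 cells (10⁵/well) grown in MEM + 10% FBS at 37 °C, 5% CO₂, then preconditioned 72 h in charcoal-stripped FBS. Treated 24 h with 1 μM compound or vehicle (0.1% methanol) plus 10 nM E2 in MEM/10% charcoal-stripped FBS. PGR mRNA extracted after genomic DNA removal and quantified by qPCR (40 cycles, Ct). Reported as % of E2-alone expression (100%); 1 μM endoxifen as positive control.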

[8] = biological target: T4, Aromatase (Homo sapiens, UniProt P11511); assay: Inhibition of human recombinant aromatase using 7-methoxy-trifluoromethylcoumarin as substrate assessed as formation of fluorescent metabolite after 30 mins by fluorescence assay
T4 sequence (P11511 whole entry): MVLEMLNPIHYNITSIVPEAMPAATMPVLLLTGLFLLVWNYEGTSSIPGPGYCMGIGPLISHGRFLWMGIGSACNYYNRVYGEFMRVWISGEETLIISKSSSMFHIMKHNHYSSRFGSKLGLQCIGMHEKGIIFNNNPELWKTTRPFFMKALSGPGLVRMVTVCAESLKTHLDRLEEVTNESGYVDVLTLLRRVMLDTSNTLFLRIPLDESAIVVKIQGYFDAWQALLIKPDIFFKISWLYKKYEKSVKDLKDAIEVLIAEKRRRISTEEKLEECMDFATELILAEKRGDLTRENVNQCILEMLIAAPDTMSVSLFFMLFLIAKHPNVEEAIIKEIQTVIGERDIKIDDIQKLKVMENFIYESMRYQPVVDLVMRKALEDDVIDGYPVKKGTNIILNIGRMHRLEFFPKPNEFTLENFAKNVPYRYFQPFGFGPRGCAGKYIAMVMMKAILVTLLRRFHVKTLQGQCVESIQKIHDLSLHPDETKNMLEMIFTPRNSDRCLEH
Procedure, shortened: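 Recombinant human CYP19 with MFC substrate, converted to fluorescent HFC, in 0.1 M potassium phosphate pH 7.4. NADPH-regenerating mix (NADP⁺, MgCl₂, glucose-6-phosphate, G6PDH); compound prewarmed 10 min at 37 °C, then 30 min reaction stopped with Tris base in acetonitrile. Activity as % of vehicle control; IC50 from one-site competition fit; Ki from Lineweaver–Burk data by nonlinear regression.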

[9] = biological target: T5, Estrogen receptor (Homo sapiens, UniProt P03372); assay: Displacement of fluorescein-labeled ES2 from human recombinant ERalpha receptor after 2 hrs by fluorescence polarization assay; procedure, shortened: as §1
T5 sequence (P03372 whole entry): T3 sequence (whole entry)

Sequence of Cytochrome P450 2D6 (P10635 whole entry): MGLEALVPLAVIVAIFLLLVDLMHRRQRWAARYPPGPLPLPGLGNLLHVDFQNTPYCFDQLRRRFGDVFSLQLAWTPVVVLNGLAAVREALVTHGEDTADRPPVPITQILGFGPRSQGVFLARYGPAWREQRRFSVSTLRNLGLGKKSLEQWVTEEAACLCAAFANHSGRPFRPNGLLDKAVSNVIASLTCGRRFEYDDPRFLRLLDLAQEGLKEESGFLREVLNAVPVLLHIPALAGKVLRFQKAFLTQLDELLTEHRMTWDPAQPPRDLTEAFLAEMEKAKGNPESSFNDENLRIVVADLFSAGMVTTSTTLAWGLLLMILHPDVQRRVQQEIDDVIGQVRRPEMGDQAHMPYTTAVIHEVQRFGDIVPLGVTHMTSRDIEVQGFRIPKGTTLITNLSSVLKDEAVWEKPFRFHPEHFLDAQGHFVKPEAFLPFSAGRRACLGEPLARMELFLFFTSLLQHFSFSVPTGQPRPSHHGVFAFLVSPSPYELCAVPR
Sequence of Cytochrome P450 3A4 (P08684 whole entry): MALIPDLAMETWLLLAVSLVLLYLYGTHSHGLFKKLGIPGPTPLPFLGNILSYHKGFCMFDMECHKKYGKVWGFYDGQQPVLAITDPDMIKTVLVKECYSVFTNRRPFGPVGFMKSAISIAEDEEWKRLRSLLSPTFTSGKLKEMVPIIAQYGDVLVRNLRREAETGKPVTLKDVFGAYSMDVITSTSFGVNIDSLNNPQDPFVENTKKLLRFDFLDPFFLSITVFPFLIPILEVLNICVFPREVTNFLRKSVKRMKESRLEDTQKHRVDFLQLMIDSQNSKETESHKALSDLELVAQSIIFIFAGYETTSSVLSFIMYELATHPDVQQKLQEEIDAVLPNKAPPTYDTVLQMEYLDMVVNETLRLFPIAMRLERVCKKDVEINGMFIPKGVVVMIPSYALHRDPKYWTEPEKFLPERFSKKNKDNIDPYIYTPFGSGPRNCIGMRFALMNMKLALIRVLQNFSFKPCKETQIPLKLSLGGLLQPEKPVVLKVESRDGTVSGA
Sequence of Cytochrome P450 3A5 (P20815 whole entry): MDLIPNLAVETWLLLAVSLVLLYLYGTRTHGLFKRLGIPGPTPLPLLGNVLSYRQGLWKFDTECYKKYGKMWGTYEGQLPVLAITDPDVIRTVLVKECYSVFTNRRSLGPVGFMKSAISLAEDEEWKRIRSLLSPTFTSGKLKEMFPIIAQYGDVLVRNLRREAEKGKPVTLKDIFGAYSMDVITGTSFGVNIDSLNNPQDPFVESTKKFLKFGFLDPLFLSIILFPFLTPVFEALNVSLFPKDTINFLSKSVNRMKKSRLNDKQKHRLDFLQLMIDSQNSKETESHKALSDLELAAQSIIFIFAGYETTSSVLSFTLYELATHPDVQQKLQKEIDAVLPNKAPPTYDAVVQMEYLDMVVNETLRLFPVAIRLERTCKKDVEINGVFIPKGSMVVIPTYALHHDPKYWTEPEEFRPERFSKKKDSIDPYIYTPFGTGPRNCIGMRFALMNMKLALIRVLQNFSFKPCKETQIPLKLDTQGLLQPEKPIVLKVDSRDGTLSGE
Sequence of Estrogen receptor beta (Q92731 whole entry): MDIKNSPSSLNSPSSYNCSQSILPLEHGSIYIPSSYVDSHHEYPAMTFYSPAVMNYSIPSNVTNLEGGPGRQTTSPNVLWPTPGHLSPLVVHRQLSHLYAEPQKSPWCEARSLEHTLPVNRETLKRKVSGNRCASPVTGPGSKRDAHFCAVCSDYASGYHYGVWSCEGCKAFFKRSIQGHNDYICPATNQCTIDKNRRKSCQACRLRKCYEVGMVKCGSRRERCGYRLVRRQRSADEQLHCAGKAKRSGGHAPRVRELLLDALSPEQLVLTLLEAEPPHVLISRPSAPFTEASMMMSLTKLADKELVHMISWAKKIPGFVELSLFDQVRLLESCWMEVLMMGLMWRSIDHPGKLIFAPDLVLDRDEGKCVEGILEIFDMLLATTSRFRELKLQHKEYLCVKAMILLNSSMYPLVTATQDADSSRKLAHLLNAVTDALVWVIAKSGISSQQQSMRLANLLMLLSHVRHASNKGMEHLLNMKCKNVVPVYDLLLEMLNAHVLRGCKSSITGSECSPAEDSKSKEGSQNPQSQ

SMILES: CC/C(=C(/c1ccc(O)cc1)c1ccc(OCCN)cc1)c1ccc(O)cc1 (mixture of isomers)
- EC50 [1]: 9.5 nM
- IC50 [2]: 207 nM
- Ki [2]: 56 nM
- IC50 [3]: 556 nM
- Ki [3]: 855 nM
- IC50 [4]: 1880 nM
- Ki [4]: 1640 nM
- IC50 [5]: 3.6 µM
- Ki ([5]; read-out: Ki): 423 nM
- Ki [6]: 710 nM
- Activity [7]: 14%
- IC50 [8]: 45 nM
- EC50 [9]: 15 nM
